Our source for the Activity values is ChEMBL document CHEMBL1139894, “Withanolides with phytotoxic activity from Jaborosa caulescens var. caulescens and J. caulescens var. bipinnatifida 1” (2007).

Holding throughout (format): functional
Assay [1] relates to Avena sativa. The experiment in a line: Phytotoxic activity against Avena sativa assessed as radicle length elongation at 150 ppm. In a few lines:
(§1)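 Radicle length of treated seedlings was compared with untreated controls and reported as the percentage difference from the control, which is set to zero. Negative values mean inhibition and positive values mean stimulation. Germination and root length were also compared between treated and control seeds using Student's t-test (p < 0.05).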

Assay [2] has as its system Lactuca sativa. The experiment in a line: Phytotoxic activity against Latuca sativa assessed as radicle length elongation at 400 ppm. In a few lines:
as §1

Assay [3] has as its system Avena sativa. The assay can be described thus: Phytotoxic activity against Avena sativa assessed as radicle length elongation at 400 ppm. In a few lines:
as §1

The subject of assay [4] is Lactuca sativa. The assay can be described thus: Phytotoxic activity against Latuca sativa assessed as radicle length elongation at 15 ppm. In a few lines: as §1
Assay [5] concerns Lactuca sativa. The experiment in a line: Phytotoxic activity against Latuca sativa assessed as radicle length elongation at 150 ppm. In a few lines: as §1
Assay [6] has as its system Avena sativa. The experiment in a line: Phytotoxic activity against Avena sativa assessed as radicle length elongation at 15 ppm. In a few lines: as §1

For `CO[C@@]12C[C@H]3[C@@H](C[C@H]4O[C@]45CC=CC(=O)[C@]35C)[C@@H]3CC[C@@](O)([C@@H]([C@H]4CC(C)=C(C)C(=O)O4)CO1)[C@]32C` [12-O-METHYLJABOROSALACTONE 38], the Activity with Avena sativa [1] was 1.5%; with Lactuca sativa [2] it was -74.7%; with Avena sativa [3] it was -24.5%; with Lactuca sativa [4], -8.7%; with Lactuca sativa [5], -22.7%; in the assay with Avena sativa [6], 15.3%.
On to `CC1=C(C)[C@H]([C@H]2O[C@@]3(O)C[C@H]4[C@@H](C[C@H]5O[C@]56CC=CC(=O)[C@]46C)[C@@H]4CC[C@@](O)([C@@H]2C)[C@]43C)OC1=O` [TRECHONOLIDE A], for which the Activity is recorded as -11.7% with Avena sativa [1]; 2.5% with Lactuca sativa [2]; 4% with Avena sativa [3]; 3.7% in the assay on Lactuca sativa [4]; -8.4% in the assay with Lactuca sativa [5]; 2.5% in the assay with Avena sativa [6].
As for `CC1=C(C)C(=O)O[C@@H]([C@H]2CO[C@@]3(O)C[C@H]4[C@@H](C[C@H]5O[C@]56CC=CC(=O)[C@]46C)[C@@H]4CC[C@]2(O)[C@]43C)C1` [JABOROSALACTONE], the Activity with Avena sativa [1] is given as 2.4%; in the assay on Lactuca sativa [2], -58.6%; in the assay with Avena sativa [3] it was -36.5%; with Lactuca sativa [4], -1.6%; with Lactuca sativa [5], -46.2%; with Avena sativa [6], -13.9%.
Consider `CC1=C(C)[C@H]([C@H]2O[C@@]3(O)C[C@H]4[C@@H](C[C@@H](O)[C@@]5(O)CC=CC(=O)[C@]45C)[C@@H]4CC[C@@](O)([C@@H]2C)[C@]43C)OC1=O` [JABOROTETROL], for which the Activity with Avena sativa [1] is recorded as 2.7%; with Lactuca sativa [2] it was -4%; in the assay on Avena sativa [3] it was -5.9%; in the assay on Lactuca sativa [4] it was -3.9%; with Lactuca sativa [5], -5.5%; in the assay on Avena sativa [6], -10.2%.
For `CCO[C@@]12C[C@H]3[C@@H](C[C@@H](O)[C@@]4(Cl)CC=CC(=O)[C@]34C)[C@@H]3CC[C@@](O)([C@H](C)[C@@H]([C@@H]4OC(=O)C(C)=C4C)O1)[C@]32C` [12-O-ETHYLJABOROSALACTONE 42], the Activity was -11.2% in the assay with Avena sativa [1]; -65.1% in the assay with Lactuca sativa [2]; -32.2% in the assay on Avena sativa [3]; 2.7% in the assay on Lactuca sativa [4]; -25.7% in the assay on Lactuca sativa [5]; 3.5% in the assay on Avena sativa [6].
